# Experiments:
# Type in all cases: physicochemical
# [1] = Antioxidant activity assessed as inhibition of superoxide induced reduction of NBT measured for 2 mins by UV-visible spectrophotometric method; conditions: for inhibition (INH): 2 min
# How it was run: (§1)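 Superoxide produced by the NADH/PMS/O2 system at room temperature. NBT reduction followed at 560 nm over 2 min. Compounds in DMSO at final 25–200 μM. IC50 from % inhibition vs concentration curves, at least four independent experiments in triplicate. The single-concentration line is % inhibition at the top concentration.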
# [2] = Antioxidant activity assessed as inhibition of H2O2 induced lucigenin oxidation at 37 degC
# How it was run: (§2)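 H2O2 scavenging by chemiluminescence: H2O2-induced lucigenin oxidation, signal recorded immediately after the plate enters the reader. Compounds in DMSO at final 31.25–1000 μM, 37 °C. IC50 from % inhibition vs concentration curves (5–7 concentrations in triplicate, at least four independent experiments). Single-concentration line gives % effect at the top concentration. Quercetin as positive control.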
# [3] = Antioxidant activity assessed as inhibition of HOCl-induced oxidation of DHR to rhodamine 123 at 37 degC by fluorimetric method
# How it was run: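 HOCl made daily by adjusting 1% NaOCl to pH 6.2 with 10% H2SO4. HOCl-induced DHR oxidation to rhodamine 123 read immediately at ex 480/em 528 nm, 37 °C. Compounds in ethanol, final 6.25–400 μM. IC50 from inhibition curves, 5–7 concentrations in triplicate, ≥4 independent experiments.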
# [4] = Antioxidant activity assessed as inhibition of singlet oxygen induced oxidation of non-fluorescent DHR to fluorescent rhodamine 123 at 37 degC measured after 30 mins by fluorimetric method; conditions: for inhibition (INH): 0.5 h
# How it was run: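 Singlet oxygen generated by thermal decomposition of NDPO2 at 37 °C. DHR oxidation to rhodamine 123 read fluorimetrically after 30 min incubation. Compounds in DMSO, final 0.3125–20 μM for chromones and 0.625–80 μM for xanthones. IC50 from % inhibition curves, 5–7 concentrations in triplicate, ≥4 independent experiments.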
# [5] = Antioxidant activity assessed as inhibition of NO-induced oxidation of non-fluorescent DAF-2 to the fluorescent triazolofluorescein after 30 mins by fluorimetric method; conditions: for inhibition (INH): 0.5 h
# How it was run: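 •NO released from NOC-5; oxidation of DAF-2 to DAF-2T read fluorimetrically (ex 485/em 528 nm) after 30 min at 37 °C. Compounds in DMSO at final 0.25–8 μM. IC50 derived from % inhibition vs concentration curves, 5–7 concentrations in triplicate, at least four independent experiments.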
# [6] = Antioxidant activity assessed as inhibition of peroxynitrite induced oxidation of the non-fluorescent dihydrorhodamine 123 to the fluorescent rhodamine 123 after 2 mins by fluorimetric method; conditions: for inhibition (INH): 2 min
# How it was run: (§3)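 Peroxynitrite (synthesized in-house) oxidizes DHR to rhodamine 123; fluorescence read after 2 min at 37 °C. Compounds in DMSO at final 0.156–5 μM. A parallel set was run with 25 mM NaHCO3 to mimic physiological CO2. IC50 from inhibition curves, 5–7 concentrations in triplicate, ≥4 independent experiments.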
# [7] = Antioxidant activity assessed as inhibition of peroxynitrite induced oxidation of the non-fluorescent dihydrorhodamine 123 to the fluorescent rhodamine-123 in presence of NaHCO3 after 2 mins by fluorimetric method; how it was run: as §3
# [8] = Antioxidant activity assessed as inhibition of H2O2 induced lucigenin oxidation at 1000 uM at 37 degC; how it was run: as §2
# [9] = Antioxidant activity assessed as inhibition of superoxide induced reduction of NBT measured for 2 mins at 200 uM by UV-visible spectrophotometric method; how it was run: as §1
SMILES,IC50 [1],IC50 [2],inhibition (INH) [2],IC50 [3],inhibition (INH) [3],IC50 [4],inhibition (INH) [4],IC50 [5],inhibition (INH) [5],IC50 [6],inhibition (INH) [6],IC50 [7],IC50 ([1]; read-out: IC50),inhibition (INH) [1],inhibition (INH) [8],inhibition (INH) [9]
O=c1c(O)c(-c2ccc(O)c(O)c2)oc2cc(O)cc(O)c12 [QUERCETIN],–,1340 µM,–,2.4 µM,–,1.5 µM,–,0.77 µM,–,0.45 µM,–,0.68 µM,60 µM,–,–,–
O=c1cc(/C=C/C=C/c2ccc(O)c(O)c2)oc2cccc(O)c12,ND(Insoluble),125 µM,Dose-dependent effect,94 µM,Dose-dependent effect,1.1 µM,Dose-dependent effect,1.23 µM,Dose-dependent effect,0.34 µM,Dose-dependent effect,0.4 µM,–,–,–,–
O=c1c2ccccc2oc2cccc(-c3ccc(O)c(O)c3)c12,–,–,–,158 µM,Dose-dependent effect,4.4 µM,Dose-dependent effect,1.99 µM,Dose-dependent effect,0.51 µM,Dose-dependent effect,0.35 µM,55 µM,Dose-dependent effect,12%,–
O=c1c2c(O)cccc2oc2cccc(-c3ccc(O)c(O)c3)c12,–,658 µM,Dose-dependent effect,96 µM,Dose-dependent effect,10 µM,Dose-dependent effect,1.5 µM,Dose-dependent effect,0.57 µM,Dose-dependent effect,0.56 µM,80 µM,Dose-dependent effect,–,–

# Continued by falling IC50 [3], values first:
IC50 [1],IC50 [2],inhibition (INH) [2],IC50 [3],inhibition (INH) [3],IC50 [4],inhibition (INH) [4],IC50 [5],inhibition (INH) [5],IC50 [6],inhibition (INH) [6],IC50 [7],IC50 ([1]; read-out: IC50),inhibition (INH) [1],inhibition (INH) [8],inhibition (INH) [9],SMILES
ND(Insoluble),143 µM,Dose-dependent effect,32 µM,Dose-dependent effect,1.3 µM,Dose-dependent effect,0.82 µM,Dose-dependent effect,0.33 µM,Dose-dependent effect,0.34 µM,–,–,–,–,O=c1cc(/C=C/C=C/c2ccc(O)c(O)c2)oc2ccccc12
–,518 µM,Dose-dependent effect,31 µM,Dose-dependent effect,7.3 µM,Dose-dependent effect,1.08 µM,Dose-dependent effect,0.39 µM,Dose-dependent effect,0.66 µM,61 µM,Dose-dependent effect,–,–,O=c1c2ccc(O)cc2oc2cccc(-c3ccc(O)c(O)c3)c12
–,121 µM,Dose-dependent effect,17 µM,Dose-dependent effect,1.6 µM,Dose-dependent effect,1.42 µM,Dose-dependent effect,0.29 µM,Dose-dependent effect,0.3 µM,–,–,–,36%,O=c1cc(/C=C/C=C/c2ccc(O)c(O)c2)oc2cc(O)ccc12
